Only some compounds are listed: those with a hit (about 1.8% of all), similar ones and a draw of the others.
CHRM4 PAM: human M4 muscarinic receptor positive allosteric modulators, primary screen, CHO-K1 cells, Fluo-8 calcium fluorescence; CHO-K1 hM4/Gqi5, ACh EC20; 0% = ACh EC20, 100% = maximal ACh; Muscarinic acetylcholine receptor M4 (Homo sapiens), P08173; activation, % at 3 µM; 0.4% of 360,000 active; AID 624126, 2012;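 active = activation above its plate's cutoff, the mean activation of sample wells plus 3 SD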
CHRM5 PAM: human M5 muscarinic receptor positive allosteric modulators, primary screen, CHO-K1 cells, Fluo-8 calcium fluorescence; Muscarinic acetylcholine receptor M5 (Homo sapiens), P08912; CHO-K1 hM5, ACh EC20 PAM; 0% = ACh EC20, 100% = ACh EC100; activation, % at 3 µM; 0.3% of 360,000 active;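 active = activation above the run cutoff, the mean activation of all test compounds plus 3 SD, cut at about 18% in these data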
Target sequence (P08912 whole entry, looked up): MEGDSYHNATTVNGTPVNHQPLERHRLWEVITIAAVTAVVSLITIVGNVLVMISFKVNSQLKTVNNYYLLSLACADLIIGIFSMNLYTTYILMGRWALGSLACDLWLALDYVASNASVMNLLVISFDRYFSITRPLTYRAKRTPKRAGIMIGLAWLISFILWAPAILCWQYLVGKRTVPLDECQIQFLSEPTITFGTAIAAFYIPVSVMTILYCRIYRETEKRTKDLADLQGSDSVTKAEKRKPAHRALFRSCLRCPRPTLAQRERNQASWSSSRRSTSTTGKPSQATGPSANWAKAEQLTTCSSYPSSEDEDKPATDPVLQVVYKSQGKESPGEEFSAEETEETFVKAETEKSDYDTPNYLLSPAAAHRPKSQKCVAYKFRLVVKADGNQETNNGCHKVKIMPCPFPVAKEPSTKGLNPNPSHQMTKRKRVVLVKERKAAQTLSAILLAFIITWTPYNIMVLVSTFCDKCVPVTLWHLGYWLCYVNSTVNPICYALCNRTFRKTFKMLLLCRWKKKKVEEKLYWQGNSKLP
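Assay system: CHO-K1 hM5 cells / Incubation: Fluo-8 loading 80 min at 37 °C plus 30 min room temperature / Technique: Fluo-8 calcium dye fluorescence, kinetic read / Repeats: single replicate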
CHRM5 antagonist: human M5 muscarinic receptor antagonists, primary screen, CHO cells, Fluo-8 calcium fluorescence; Muscarinic acetylcholine receptor M5 (Homo sapiens), P08912; CHO-hM5 cells, ACh EC80; inhibition, % at 3 µM; 0.59% of 360,000 active; AID 624040, 2012;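 active = inhibition above a per-plate cutoff, the mean of that plate's test compounds plus 3 SD, cut at about 27% in these data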;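 note: 0% = acetylcholine EC80 with DMSO and 100% = DMSO without agonist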
CHRM4 antagonist: human M4 muscarinic receptor antagonists, primary screen, CHO cells, Fluo-8 calcium fluorescence; Muscarinic acetylcholine receptor M4 (Homo sapiens), P08173; CHO-hM4 cells, ACh EC80; inhibition, % at 3 µM; 0.73% of 360,000 active;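 active = inhibition above its plate's cutoff, the mean inhibition of sample wells plus 3 SD, cut at about 27% in these data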;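 note: 0% = acetylcholine EC80 with DMSO and 100% = DMSO without agonist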
CHRM4 agonist: human M4 muscarinic receptor agonists, primary screen, CHO-K1 cells, Fluo-8 calcium fluorescence | CHO-K1 hM4/Gqi5; vehicle 0%, full acetylcholine response 100% | AID 624127, 2012 | 0.14% of 360,000 active | activation, % at 3 µM;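 active = activation above the run mean over all test wells plus 3 SD, cut at about 32% in these data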;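 note: peak over basal fluorescence ratio per well then scaled between controls; 0% = DMSO wells and 100% = acetylcholine at EC100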
M5 ag: human M5 muscarinic receptor agonists, primary screen, CHO-K1 cells, Fluo-8 calcium fluorescence. CHO-K1 hM5 cells; 0% DMSO wells, 100% maximal acetylcholine response. activation, % at 3 µM. 0.19% of 360,000 active. AID 624037, 2012;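 active = activation above the run's mean over test compounds plus 3 SD, cut at about 23% in these data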;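 note: signal is peak over basal fluorescence ratio across the kinetic read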
* = called active by the depositor; ! = not active in a repeat.

SMILES	CHRM4 PAM	CHRM5 PAM	CHRM5 antagonist	CHRM4 antagonist	CHRM4 agonist	M5 ag
c1ccc(-c2cn(-c3ccccc3)c3[n+]2CCS3)cc1	-16	-5	8	18	0	-5
CCOc1ccc(Br)cc1/C(C)=N\NC1=NCCN1	-12	-15	32*	21	6	8
CC(=NNC(N)=O)C1=C(O)C(C(C)C)NC1=O (stereo not given)	2	8	0	-3	1	1
Cc1c(C(=O)/C=C/c2ccccc2F)c2cc(O)ccc2n1C	6	-5	16	-7	1	1
Nc1nc(N)nc(-c2cc(O)ccc2O)n1	8	0	3	-4	1	2
COc1ccc(CNC(C)C23CC4CC(CC(C4)C2)C3)c(OC)c1OC (stereo not given)	-4	9	2	4	6	-5
CSC1=NSC2=NC(=O)/C(=C/c3coc4ccccc4c3=O)C(=N)N12	-12	-19	41*	18	33*	45*
Cc1ccc(CN2CCN(CCCn3cnc4c(OCc5ccccc5)ncnc43)CC2)cc1	-16	-12	15	33*	9	-1
CCOC(=O)C(=O)Nc1nnc(Cc2ccc(OC)c(OC)c2)s1	7	4	-1	9	-1	1
COc1ccc(C(=O)C2CCCN(Cc3nc4ccccc4nc3C)C2)cc1OC (stereo not given)	-2	0	-3	-8	1	-4
CC(C)(C)c1ccc(OCCC(=O)OCC(=O)N2c3ccccc3NC(=O)C2(C)C)cc1	-13	-35	36*	59*	24	3
Cc1ccc(C(OCC(C)(C)C[N+](C)(C)C)c2ccccc2)cc1 (stereo not given)	-21	-21	94*	52*	2	-11
COc1ccc(C(=O)NC[C@H]2O[C@@H](n3cnc4c(N)ncnc43)[C@H](O)[C@@H]2O)cc1OC	5	3	-4	-6	1	2
CN1CCN(c2ccc(-c3ccnn3C(=O)Nc3ccccc3)cc2)CC1	3	-2	5	9	1	-4
CSc1ncccc1C(=O)N(C)CC(=O)Nc1cccc(F)c1	8	-2	-2	8	2	-1
COc1ccccc1C(CNC(=O)c1cccc(S(=O)(=O)Nc2ccc(C)cc2)c1)N(C)C (stereo not given)	-14	-14	99*	32*	0	-7
Cc1cc(OC(F)F)ccc1NC(=O)Nc1ccc([N+](=O)[O-])cc1	3	-16	27*	-1	13	5
O=C(Nc1ccccc1C(=O)O)c1cc(S(=O)(=O)N2CCOCC2)c(Br)s1	16*	18*	-13	-8	-1	1
C#CCOCCOCCOCCNc1nc(N2CCN(C(=O)CCCCCCCCCCNC(=O)[C@H]([C@@H](C)CC)n3cc(CCCCN=C(N)N)nn3)CC2)nc(N2CCN(C(=O)CCCCCCCCCCNC(=O)[C@H](CO)n3cc(CCCCCN)nn3)CC2)n1	-13	-10	23	34*	1	-7
CN(Cc1ccccc1)CC(O)COc1ccc(CNCc2ccc(Cl)s2)cc1 (stereo not given)	-8	-1	-12	-6	10	-4
COc1ccc(CCNC(=O)Cn2c(=O)n(-c3ccc(C)c(F)c3)c(=O)c3sccc32)cc1OC	32*	7	-8	3	-2	-1
COc1ccc(CCNC(=O)CCN2C(=O)[C@@H]3Cc4ccccc4CN3C2=O)cc1	-7	-12	-5	-13	20	10
COc1ccc(CCNc2nc(C)nc3c2oc2ccccc23)cc1OC	-17	-21	33*	23	21	7
CCCCC(=O)N(C)c1c(CC)nc2c(OCC(=O)C(C)(C)C)cccn12	3	2	1	2	1	1
O=C(O)CCCC(=O)N1CCCC1	13	21*	-16	-8	1	1
SMILES	CHRM4 PAM	CHRM5 PAM	CHRM5 antagonist	CHRM4 antagonist	CHRM4 agonist	M5 ag
CC(=O)Nc1ccc(NC(=O)c2cc[n+]([O-])cc2)cc1	-7	-6	29*	4	1	-3
Cc1ccccc1OCc1n(CC(=O)OC2CC(C)CCC2C(C)C)c2ccccc2[n+]1C (stereo not given)	-17	-19	44*!	35*	3	-9
CN(c1ccccc1)S(=O)(=O)c1ccc(NC(=O)c2nc(S(C)(=O)=O)ncc2Cl)cc1	-14	-12	31*	78*	21	2
Cc1ccc(Cl)cc1N1CCN(C(=O)C2CCN(S(=O)(=O)c3cccnc3)CC2)CC1	0	-10	11	7	17	9
COc1ccccc1CN1CCC(CNS(=O)(=O)c2cc(-c3onc(C)c3C)ccc2OC)CC1	-23	-14	15	42*	2	-9
COc1ccc(CNCCCn2cnc3c(SC)ncnc32)cc1	5	10	-8	-3	1	-1
CC(C)(C)NC(=O)C(c1cc2ccccc2o1)n1c(=O)c(-c2ccco2)nc2ccccc21 (stereo not given)	2	-5	4	4	-2	1
Cc1c(C(=O)NCc2ccc(C(F)(F)F)cc2)sc(=O)n1Cc1cccc(F)c1	-5	-6	32*	30*	54*	50*
CCc1nc2ccc(C(=O)N(CC)CCN(C)C)cn2c1N(CC)CCOC	6	-2	0	-11	1	-2
Cn1c(C(=O)NC2CC2)cc2c(=O)n(C)c3ccccc3c21	31*	-4	1	5	25	1
O=C(CCC(=O)N1CCN(c2ccc(Cl)c(Cl)c2)CC1)c1ccccc1	-9	-15	27*	17	11	3
COc1cc(-c2nc3ccc(C)cn3c2NCc2ccccc2)ccc1SC1CCCCC1	-1	-14	5	8	3	2
CN(C(=O)COC(=O)C1c2ccccc2Oc2ccccc21)C1CCS(=O)(=O)C1 (stereo not given)	-15	2	-5	95*	1	-13
COc1ccc2oc3cc(NCCN(C)C)ccc3c(=O)c2c1	18	-2	2	-5	1	-3
Cc1cc(C)nc(/N=C(\N)Nc2cccc(OCc3ccccc3)c2)n1	-17	-32	29*	68*	81*	39*
N#C/C=C/N1CCC(Cc2ccccc2)CC1	3	2	8	-3	2	-8

Compound activity as filed in PubChem BioAssay.
